pIC50: −log10 of the molar value.
Tests used:
[1] = Inhibition of RTK/PI3K/AKT/mTOR signaling in human U87 cells assessed as down regulation of ABCB8 gene expression at cytotoxic IC50 measured after 48 hrs relative to control; type: cell-based; details: U-87MG ATCC
How it was run: (§1)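 U87 cells grown in MEM with 10% FBS at 37°C, 5% CO2. Cells exposed to IC50 of test compound for 48 hrs, alongside untreated and cisplatin controls, each condition in triplicate. RNA isolated and profiled; differential expression called with DESeq2 (q-value < 0.05, fold change > 1.5), fold change versus untreated.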

[2] = system: U-87 MG; experiment: Cell cycle arrest in human U87 cells assessed as change in PCNA gene expression at cytotoxic IC50 measured after 48 hrs […] relative to control; type: functional, U-87MG ATCC
How it was run: (§2)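 U87 expression profiling. Cells incubated 48hrs at 37°C, 5% CO₂ with the IC₅₀ concentration, alongside a cisplatin and an untreated control, in triplicate. RNA was isolated by one common protocol and profiled. DEGs were called with DESeq2 (q < 0.05, fold change > 1.5) and expressed as fold change versus untreated.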

[3] = Inhibition of RTK/PI3K/AKT/mTOR signaling in human U87 cells assessed as up regulation of Rab acceptor 1 gene expression at cytotoxic IC50 measured after 48 hrs relative to control; type: cell-based; details: U-87MG ATCC
How it was run: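 U87 cells were exposed for 48 hrs at 37°C under 5% CO₂, with cisplatin and untreated controls, all in triplicate. RNA was isolated by the same protocol for every sample and expression profiled from mapped reads. Differential expression against untreated cells was called in DESeq2 (q-value < 0.05, fold change > 1.5).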

[4] = system: U-87 MG; experiment: Induction of DNA damage in human U87 cells assessed as change in BTG2 gene expression at cytotoxic IC50 measured after 48 hrs […] relative to control; type: functional, U-87MG ATCC; how it was run: as §2
[5] = system: U-87 MG; experiment: Cell cycle arrest in human U87 cells assessed as change in YWHAG gene expression at cytotoxic IC50 measured after 48 hrs […] relative to control; type: functional, U-87MG ATCC; how it was run: as §2
[6] = Inhibition of RTK/PI3K/AKT/mTOR signaling in human U87 cells assessed as up regulation of KLF7 gene expression at cytotoxic IC50 measured after 48 hrs relative to control; type: cell-based; details: U-87MG ATCC
How it was run: (§3)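 Cells were exposed for 48hrs at 37°C in humidified 5% CO₂ to the compound at its previously determined IC₅₀, with Cisplatin at its IC₅₀ and an untreated negative control alongside. Each condition was run in triplicate. RNA was isolated from all samples by the same protocol. Genes were called differentially expressed by DESeq2 at q-value < 0.05 and fold change > 1.5.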

[7] = system: U-87 MG; experiment: Induction of DNA damage in human U87 cells assessed as change in GADD45A gene expression at cytotoxic IC50 measured after 48 hrs […] relative to control; type: functional, U-87MG ATCC; how it was run: as §2
[8] = Inhibition of RTK/PI3K/AKT/mTOR signaling in human U87 cells assessed as up regulation of STC2 gene expression at cytotoxic IC50 measured after 48 hrs relative to control; type: cell-based; details: U-87MG ATCC
[9] = system: U-87 MG; experiment: Cell cycle arrest in human U87 cells assessed as change in MYC gene expression at cytotoxic IC50 measured after 48 hrs […] relative to control; type: functional, U-87MG ATCC; how it was run: as §2
[10] = Inhibition of RTK/PI3K/AKT/mTOR signaling in human U87 cells assessed as down regulation of TOMM34 gene expression at cytotoxic IC50 measured after 48 hrs relative to control; type: cell-based; details: U-87MG ATCC; how it was run: as §3
[11] = system: LN-229; experiment: Cytotoxicity against human LN229 cells assessed as reduction in cell proliferation measured after 48 hrs by trypan blue dye-based cell counting analysis; details: LN-229, 48 h
[12] = Inhibition of RTK/PI3K/AKT/mTOR signaling in human U87 cells assessed as up regulation of KCMF1 gene expression at cytotoxic IC50 measured after 48 hrs relative to control; type: cell-based; details: U-87MG ATCC; how it was run: as §3
[13] = Inhibition of RTK/PI3K/AKT/mTOR signaling in human U87 cells assessed as down regulation of NLRC5 gene expression at cytotoxic IC50 measured after 48 hrs relative to control; type: cell-based; details: U-87MG ATCC; how it was run: as §3
[14] = Inhibition of RTK/PI3K/AKT/mTOR signaling in human U87 cells assessed as up regulation of ral guanine nucleotide dissociation stimulator gene expression at cytotoxic IC50 measured after 48 hrs relative to control; type: cell-based; details: U-87MG ATCC
[15] = Inhibition of RTK/PI3K/AKT/mTOR signaling in human U87 cells assessed as up regulation of keratinocyte associated protein 3 gene expression at cytotoxic IC50 measured after 48 hrs relative to control; type: cell-based
[16] = Inhibition of RTK/PI3K/AKT/mTOR signaling in human U87 cells assessed as up regulation of proline-serine-threonine phosphatase interacting protein 2 gene expression at cytotoxic IC50 measured after 48 hrs relative to control; type: cell-based; details: U-87MG ATCC
[17] = Inhibition of RTK/PI3K/AKT/mTOR signaling in human U87 cells assessed as up regulation of basic transcription factor 3 like 4 gene expression at cytotoxic IC50 measured after 48 hrs relative to control; type: cell-based; details: U-87MG ATCC
[18] = system: U-87 MG; experiment: Induction of DNA damage in human U87 cells assessed as change in BRCA1 gene expression at cytotoxic IC50 measured after 48 hrs […] relative to control; type: functional, U-87MG ATCC; how it was run: as §2
[19] = Inhibition of RTK/PI3K/AKT/mTOR signaling in human U87 cells assessed as up regulation of phosphofructokinase, platelet gene expression at cytotoxic IC50 measured after 48 hrs relative to control; type: cell-based
[20] = system: U-87 MG; experiment: Cell cycle arrest in human U87 cells assessed as change in CDK7 gene expression at cytotoxic IC50 measured after 48 hrs […] relative to control; type: functional, U-87MG ATCC; how it was run: as §2
[21] = system: LN-229; experiment: Induction of apoptosis in human LN229 cells assessed as apoptotic cells at cytotoxic IC50 measured after 48 hrs by Annexin V-FITC/propidium iodide staining based flow cytometry (reference value: 29.3%); type: functional
[22] = system: U-87 MG; experiment: Induction of DNA damage in human U87 cells assessed as change in MDM2 gene expression at cytotoxic IC50 measured after 48 hrs […] relative to control; type: functional, U-87MG ATCC; how it was run: as §2
[23] = Inhibition of RTK/PI3K/AKT/mTOR signaling in human U87 cells assessed as up regulation of solute carrier family 4 member 2 gene expression at cytotoxic IC50 measured after 48 hrs relative to control; type: cell-based; details: U-87MG ATCC
[24] = system: U-87 MG; experiment: Cytotoxicity against human U87 cells assessed as reduction in cell proliferation up to 200 uM by trypan blue dye-based cell counting analysis; type: functional; details: U-87MG ATCC, TDE = time-dependent effect
How it was run: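 U87 cells grown 24hrs, then treated for 5hrs with 0-200 μM. Viability by trypan blue exclusion; mean ± S.E.M, n = 4 per group, one-way ANOVA.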

[25] = Inhibition of RTK/PI3K/AKT/mTOR signaling in human U87 cells assessed as up regulation of solute carrier family 11 member 2 gene expression at cytotoxic IC50 measured after 48 hrs relative to control; type: cell-based; details: U-87MG ATCC
[26] = Inhibition of RTK/PI3K/AKT/mTOR signaling in human U87 cells assessed as up regulation of TOX2 gene expression at cytotoxic IC50 measured after 48 hrs relative to control; type: cell-based; details: U-87MG ATCC
[27] = system: U-87 MG; experiment: Induction of apoptosis in human U87 cells assessed as change in PIDD1 gene expression at cytotoxic IC50 measured after 48 hrs […] relative to control; type: functional, U-87MG ATCC; how it was run: as §1

With `CC(=O)C(=NNc1ccccc1C#N)C(C)=O` the log2FC [1] was -0.871, the “fold change (FC)” value [2] was 1.668 and the log2FC [3] was 0.839. The “fold change (FC)” value [4] was 2.177, the “fold change (FC)” value [5] was -0.7503 and the log2FC [6] was 1.91. The “fold change (FC)” value [7] was -0.9679, the log2FC [8] was 3.02 and the “fold change (FC)” value [9] was -1.478. The log2FC [10] was -1.47, the pIC50 [11] was 4.06 and the log2FC [12] was 0.499. For the same molecule, the log2FC [13] was -1.26, the log2FC [14] was 0.685 and the log2FC [15] was 1.03. The log2FC [16] was 0.785, the log2FC [17] was 0.896 and the “fold change (FC)” value [18] was 2.408. The log2FC [19] was 0.662, the “fold change (FC)” value [20] was -1.609 and the Activity [21] was 57.3%. The “fold change (FC)” value [22] was 1.471, the log2FC [23] was 1.04 and the Activity [24] was “Tde”. It also gave a log2FC [25] of 1.18, a log2FC [26] of 1.66 and a log2FC [27] of 2.467.
